The values that follow come from ChEMBL document CHEMBL1137444, “Thiazole-diamides as potent gamma-secretase inhibitors” (Bioorg Med Chem Lett, 2007).

Experiment [1] addresses Gamma-secretase. Briefly: Inhibition of gamma secretase C100Flag cleavaging activity in HeLa cell membranes assessed as M-amyloid beta-40 production by cell free assay. Also noted: species or system Homo sapiens. In short, it runs like this:
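IC50 taken as the geometric mean of at least two experiments, each run with six data points.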

Experiment [2] concerns the target Gamma-secretase. Briefly: Inhibition of gamma secretase activity in human H4 cells transfected with APP695 mutant assessed as beta amyloid(1-40) production by whole cell assay. It counts as cell-based. A digest of the protocol: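 Cells were plated at about 30,000 per well and left to attach for about 6 h at 37 °C. They were then washed to clear secreted Aβ and given fresh medium containing compound for overnight incubation at 37 °C. Secreted Aβ in the harvested medium was measured by immunoassay. IC50 is the geometric mean of at least two experiments, six data points each.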

For the molecule `CCC[C@H](NC(=O)[C@@H](O)C(C)C)C(=O)Nc1ncc([C@H](C)CCCC(C)(C)OC)s1`, the IC50 (commonly the concentration needed to halve the response being measured) was 9 nM at Gamma-secretase [1] and 7.49 nM at Gamma-secretase [2].
As for `CCC[C@H](NC(=O)[C@@H](O)C(C)(C)C)C(=O)Nc1ncc(C(C)CCCC(C)(C)O)s1` (stereo partly specified), the IC50 at Gamma-secretase [1] is 7.4 nM; on Gamma-secretase [2] it was 0.22 nM.
With `CCC[C@H](NC(=O)[C@@H](O)C(C)C)C(=O)Nc1ncc(C(C)CCCC(C)(C)OC)s1` (stereo partly specified), the half-maximal inhibitory concentration (IC50) was 5.9 nM at Gamma-secretase [1] and 0.3 nM on Gamma-secretase [2].
Consider `COC(C)(C)CCCC(C)c1cnc(NC(=O)[C@H](C)NC(=O)CCc2cc(F)cc(F)c2)s1` (stereo partly specified), for which the 50% inhibitory concentration (IC50) at Gamma-secretase [1] worked out at 30 nM; on Gamma-secretase [2], 0.22 nM.
For the molecule `CCC[C@H](NC(=O)[C@@H](O)C(C)(C)C)C(=O)Nc1ncc(C(C)CCCC(C)(C)OC)s1` (stereo partly specified), the half-maximal inhibitory concentration (IC50) was determined as 13 nM on Gamma-secretase [1] and 0.43 nM on Gamma-secretase [2].
For `CCC[C@H](NC(=O)[C@@H](O)C(C)(C)C)C(=O)Nc1ncc([C@@H](C)CCCC(C)(C)OC)s1`, the IC50 on Gamma-secretase [1] is 10 nM; at Gamma-secretase [2], 0.11 nM.
On to `CCC[C@H](NC(=O)[C@@H](O)C(C)(C)C)C(=O)Nc1ncc([C@H](C)CCCC(C)(C)OC)s1`, for which the IC50 amounted to 9.9 nM at Gamma-secretase [1] and 1.14 nM at Gamma-secretase [2].
As to `CCC[C@H](NC(=O)Cc1cc(F)cc(F)c1)C(=O)Nc1ncc(C(CC)CC)s1`, the IC50 at Gamma-secretase [1] is 26.3 nM; at Gamma-secretase [2], 2.2 nM.
For `CCC[C@H](NC(=O)Cc1cc(F)cc(F)c1)C(=O)Nc1ncc(C(O)(CC)CC)s1` the same measures were 1 nM and 1.2 nM.
For `CCC[C@H](NC(=O)[C@@H](O)c1ccccc1)C(=O)Nc1ncc(C(O)(CC)CC)s1` the same measures were 2.8 nM and 2.2 nM.
The corresponding values for `CCC[C@H](NC(=O)[C@@H](O)C(C)C)C(=O)Nc1ncc([C@@H](C)CCCC(C)(C)OC)s1` are 9 nM and 0.3 nM.
Regarding `CCC[C@H](NC(=O)CCc1cc(F)cc(F)c1)C(=O)Nc1ncc(C(C)CCCC(C)(C)OC)s1` (stereo partly specified), the IC50 on Gamma-secretase [1] was 10 nM; at Gamma-secretase [2], 0.14 nM.
For `CCC[C@H](NC(=O)Cc1cc(F)cc(F)c1)C(=O)Nc1ncc(C(C)CC(C)(C)C)s1` (stereo partly specified) the same measures were 64.8 nM and 1.6 nM.
The corresponding values for `CC[C@H](NC(=O)CCc1cc(F)cc(F)c1)C(=O)Nc1ncc([C@@H](C)CCCC(C)(C)OC)s1` are 30 nM and 0.1 nM.
The corresponding values for `CCC[C@H](NC(=O)[C@@H](O)c1cc(F)cc(F)c1)C(=O)Nc1ncc(C(CC)CC)s1` are 6.2 nM and 0.3 nM.
As to `CCC[C@H](NC(=O)Cc1cc(F)cc(F)c1)C(=O)Nc1nc(C)c(CC)s1`, the figures for the IC50 on Gamma-secretase [1] and on Gamma-secretase [2] were 30 nM and 12.9 nM, respectively.
The corresponding values for `CCC[C@H](NC(=O)Cc1cc(F)cc(F)c1)C(=O)Nc1nc(C)c(C(C)=O)s1` are 20 nM and 27.7 nM.
For `CC[C@H](NC(=O)CCc1cc(F)cc(F)c1)C(=O)Nc1ncc(C(C)CCCC(C)(C)OC)s1` (stereo partly specified) the same measures were 13.6 nM and 0.08 nM.
As for `CCC[C@H](NC(=O)C(=O)C(C)(C)C)C(=O)Nc1ncc(C(C)C)s1`, the results for the IC50 on Gamma-secretase [1] and at Gamma-secretase [2] were 116 nM and 16.8 nM, respectively.
In the case of `CCC[C@H](NC(=O)Cc1cc(F)cc(F)c1)C(=O)Nc1nc(C)c(C(C)NCC(F)(F)F)s1` (stereo partly specified), the IC50 came to 10 nM at Gamma-secretase [1] and 4.5 nM at Gamma-secretase [2].
As for `CCCNC(C)c1cnc(NC(=O)[C@H](CCC)NC(=O)Cc2cc(F)cc(F)c2)s1` (stereo partly specified), the IC50 stood at 15.9 nM at Gamma-secretase [1] and 10.1 nM on Gamma-secretase [2].
For `CCC[C@H](NC(=O)Cc1cc(F)cc(F)c1)C(=O)Nc1ncc(C(C)NC(C)C)s1` (stereo partly specified) the same measures were 42.4 nM and 29.8 nM.
For `CCC[C@H](NC(=O)Cc1cc(F)cc(F)c1)C(=O)Nc1ncc(C(C)NCC(C)C)s1` (stereo partly specified) the same measures were 4.2 nM and 4.2 nM.
For `CCC[C@H](NC(=O)Cc1cc(F)cc(F)c1)C(=O)Nc1nc(C)c(C(C)NCCC(C)(C)C)s1` (stereo partly specified) the same measures were 5.9 nM and 2 nM.
In the case of `CCC[C@H](NC(=O)Cc1cc(F)cc(F)c1)C(=O)Nc1nc(C)c(C(C)N(C)C)s1` (stereo partly specified), the IC50 is 28.3 nM at Gamma-secretase [1] and 39.7 nM at Gamma-secretase [2].
For `CCC[C@H](NC(=O)Cc1cc(F)cc(F)c1)C(=O)Nc1ncc(C(C)NCc2ccccc2)s1` (stereo partly specified) the same measures were 3 nM and 1.4 nM.
For the molecule `CCC[C@H](NC(=O)Cc1cc(F)cc(F)c1)C(=O)Nc1nc(C)c(C(C)NCCC(C)C)s1` (stereo partly specified), the IC50 was determined as 5 nM on Gamma-secretase [1] and 2 nM at Gamma-secretase [2].
In the case of `CCC[C@H](NC(=O)Cc1cc(F)cc(F)c1)C(=O)Nc1ncc(C(C)NCCC(C)(C)C)s1` (stereo partly specified), the IC50 on Gamma-secretase [1] came out at 2.7 nM; at Gamma-secretase [2], 1.2 nM.
The corresponding values for `CCC[C@H](NC(=O)Cc1cc(F)cc(F)c1)C(=O)Nc1ncc(CN2CCOCC2)s1` are 30 nM and 12.7 nM.
The corresponding values for `CCC[C@H](NC(=O)Cc1cc(F)cc(F)c1)C(=O)Nc1ncc(C(C)N2CCOCC2)s1` (stereo partly specified) are 3.8 nM and 2.4 nM.
The corresponding values for `CCC[C@H](NC(=O)Cc1cc(F)cc(F)c1)C(=O)Nc1ncc(CN)s1` are 200 nM and 93 nM.
As for `CCC[C@H](NC(=O)Cc1cc(F)cc(F)c1)C(=O)Nc1nc(C)c(C(C)NC)s1` (stereo partly specified), the IC50 at Gamma-secretase [1] came out at 51.8 nM; on Gamma-secretase [2], 50.5 nM.
The corresponding values for `CCC[C@H](NC(=O)Cc1cc(F)cc(F)c1)C(=O)Nc1nc(C)c(C(C)NCC)s1` (stereo partly specified) are 155 nM and 42 nM.
For `CCCCNC(C)c1sc(NC(=O)[C@H](CCC)NC(=O)Cc2cc(F)cc(F)c2)nc1C` (stereo partly specified) the same measures were 7.1 nM and 3.7 nM.
The corresponding values for `CC[C@H](NC(=O)CCc1cc(F)cc(F)c1)C(=O)Nc1ncc([C@H](C)CCCC(C)(C)OC)s1` are 727 nM and 81.5 nM.
As for `CCCCN(CC)Cc1cnc(NC(=O)[C@H](CCC)NC(=O)Cc2cc(F)cc(F)c2)s1`, the IC50 at Gamma-secretase [1] is 30 nM; at Gamma-secretase [2] it was 12.7 nM.
In the case of `CCC[C@H](NC(=O)Cc1cc(F)cc(F)c1)C(=O)Nc1ncc(C(C)N2CCCC2)s1` (stereo partly specified), the IC50 at Gamma-secretase [1] is 10 nM; on Gamma-secretase [2] it was 10.6 nM.
The corresponding values for `CCC[C@H](NC(=O)[C@H](O)c1ccccc1)C(=O)Nc1ncc(C(O)(CC)CC)s1` are 141 nM and 183 nM.
Turning to `CCC[C@H](NC(=O)Cc1cc(F)cc(F)c1)C(=O)Nc1nc(C)c(C)s1`, the IC50 at Gamma-secretase [1] is 141 nM; on Gamma-secretase [2], 94.1 nM.
The corresponding values for `CCC[C@H](NC(=O)Cc1cc(F)cc(F)c1)C(=O)Nc1nc(C)c(C(C)N2CCN(C)CC2)s1` (stereo partly specified) are 28.3 nM and 26.1 nM.
The corresponding values for `CCC[C@H](NC(=O)Cc1cc(F)cc(F)c1)C(=O)Nc1ncc(C(C)NCC(C)(C)C)s1` (stereo partly specified) are 134 nM and 231 nM.
The corresponding values for `CCCCNC(C)c1cnc(NC(=O)[C@H](CCC)NC(=O)Cc2cc(F)cc(F)c2)s1` (stereo partly specified) are 6 nM and 2 nM.
Regarding `CCC[C@H](NC(=O)Cc1cc(F)cc(F)c1)C(=O)Nc1ncc(C(C)C)s1`, the IC50 at Gamma-secretase [1] was found to be 30 nM; on Gamma-secretase [2], 5.1 nM.
For the molecule `CCCC(CCC)c1cnc(NC(=O)[C@H](CCC)NC(=O)Cc2cc(F)cc(F)c2)s1`, the IC50 on Gamma-secretase [1] is < 34.6 nM; on Gamma-secretase [2], 0.8 nM.
For `CCC[C@H](NC(=O)Cc1cc(F)cc(F)c1)C(=O)Nc1ncc(C(C)N[C@H](C(=O)OC)C(C)C)s1` (stereo partly specified) the same measures were 4 nM and 0.7 nM.
For `CCC[C@H](NC(=O)[C@@H](O)C(C)(C)C)C(=O)Nc1ncc(C(C)C)s1` the same measures were 45.1 nM and 20.1 nM.
The corresponding values for `CCC[C@H](NC(=O)[C@@H](O)C(C)(C)C)C(=O)Nc1ncc(C(C)(C)O)s1` are 94.9 nM and 37.3 nM.
For `CCC[C@H](NC(=O)Cc1cc(F)cc(F)c1)C(=O)Nc1ncc(C(C)NCCC(C)C)s1` (stereo partly specified), the values for the IC50 at Gamma-secretase [1] and at Gamma-secretase [2] were 2.6 nM and 1.2 nM, respectively.
The corresponding values for `CCC[C@H](NC(=O)CCc1cc(F)cc(F)c1)C(=O)Nc1ncc(C(C)CCCC(C)(C)O)s1` (stereo partly specified) are 6 nM and 0.05 nM.
`CCC[C@H](NC(=O)Cc1cc(F)cc(F)c1)C(=O)Nc1ncc(CNCC)s1`: the values for the IC50 at Gamma-secretase [1] and on Gamma-secretase [2] were 63.2 nM and 104 nM, respectively.
For `CCC[C@H](NC(=O)Cc1cc(F)cc(F)c1)C(=O)Nc1nc(C)c(C(C)NCC(C)C)s1` (stereo in doubt; 34) the same measures were 10 nM and 4.8 nM.
The corresponding values for `CCC[C@H](NC(=O)Cc1cc(F)cc(F)c1)C(=O)Nc1nc(C)c(C(C)NCC(C)C)s1` (stereo in doubt; 34a) are 3.1 nM and 2.5 nM.
For `CCC[C@H](NC(=O)Cc1cc(F)cc(F)c1)C(=O)Nc1nc(C)c(C(C)NCC(C)C)s1` (stereo in doubt; 34b) the same measures were 33 nM and 31.6 nM.
